The text below walks through data of paper PMC10249145 (Cardiovascular & hematological agents in medicinal chemistry, 2023).

One assay has as its target T1, human FXIIa (Homo sapiens, UniProt P00748).
T1 sequence (P00748 20-615): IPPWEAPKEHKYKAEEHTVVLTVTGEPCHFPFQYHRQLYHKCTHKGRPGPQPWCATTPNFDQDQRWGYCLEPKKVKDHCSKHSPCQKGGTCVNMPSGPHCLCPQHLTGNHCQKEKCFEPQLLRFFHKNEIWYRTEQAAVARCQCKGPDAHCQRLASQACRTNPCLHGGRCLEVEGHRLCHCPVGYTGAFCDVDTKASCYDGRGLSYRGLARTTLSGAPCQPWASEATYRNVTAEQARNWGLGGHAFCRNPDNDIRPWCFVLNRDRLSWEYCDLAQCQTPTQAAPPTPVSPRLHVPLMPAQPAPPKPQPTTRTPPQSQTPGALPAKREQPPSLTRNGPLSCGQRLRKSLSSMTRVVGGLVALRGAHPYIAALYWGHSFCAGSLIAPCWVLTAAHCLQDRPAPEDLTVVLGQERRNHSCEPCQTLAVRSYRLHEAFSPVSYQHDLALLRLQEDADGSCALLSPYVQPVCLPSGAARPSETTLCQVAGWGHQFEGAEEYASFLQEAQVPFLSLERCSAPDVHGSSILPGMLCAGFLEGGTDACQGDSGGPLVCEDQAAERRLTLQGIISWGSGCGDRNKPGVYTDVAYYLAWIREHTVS
Description: Affinity to human FXIIa by intrinsic tryptophan fluorescence spectroscopy. The format is binding. The essentials:
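Test compound (100 μM) was titrated into human FXIIa (350 nM) in 50 mM Tris-HCl pH 7.4 with 150 mM NaCl and 0.1% PEG8000 at 37 °C. Intrinsic tryptophan fluorescence was read at λem 348 nm (λex 280 nm). The fluorescence change was fitted to a quadratic equilibrium binding equation to give Kd.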

In assay [1] the test system is FXIa. Description: Inhibition of FXIa, chromogenic substrate hydrolysis assay. The format is biochemical, human. The following applies: ratio of IC50 values. In short, it runs like this: (§1)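 Human FXIa activity was measured with chromogenic substrate S-2366 in pH 7.4 Tris-HCl with NaCl, 2.5 mM CaCl2, 0.1% PEG8000 and 0.02% Tween80. Residual activity was measured at several test compound concentrations, and a logistic fit gave IC50, efficacy and Hill slope.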

The target in assay [2] is FXIa (Homo sapiens, UniProt P03951). Described as above. The format is biochemical. The essentials: as §1
Sequence of FXIa (Homo sapiens, UniProt P03951) (P03951 19-625): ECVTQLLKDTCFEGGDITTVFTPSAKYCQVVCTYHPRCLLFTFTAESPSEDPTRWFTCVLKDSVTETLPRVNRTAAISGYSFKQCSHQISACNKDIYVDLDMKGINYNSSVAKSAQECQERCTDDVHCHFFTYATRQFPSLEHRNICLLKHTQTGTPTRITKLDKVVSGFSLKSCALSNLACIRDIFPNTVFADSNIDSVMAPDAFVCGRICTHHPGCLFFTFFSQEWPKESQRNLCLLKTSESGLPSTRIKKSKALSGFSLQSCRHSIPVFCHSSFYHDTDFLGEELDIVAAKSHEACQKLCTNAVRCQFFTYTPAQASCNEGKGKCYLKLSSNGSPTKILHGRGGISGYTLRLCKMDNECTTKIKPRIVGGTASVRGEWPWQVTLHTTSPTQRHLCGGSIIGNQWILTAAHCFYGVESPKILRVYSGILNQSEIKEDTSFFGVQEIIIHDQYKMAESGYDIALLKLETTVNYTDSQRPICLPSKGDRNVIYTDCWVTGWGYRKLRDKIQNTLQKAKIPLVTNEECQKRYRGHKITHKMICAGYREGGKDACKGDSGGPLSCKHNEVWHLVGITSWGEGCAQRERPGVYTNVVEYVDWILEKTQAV
Assay [3] addresses human plasmin (Homo sapiens, UniProt P00747). Description: Inhibition of plasmin, chromogenic substrate hydrolysis assay. Type of assay: biochemical. In short, it runs like this: (§2)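 Human plasmin at about 20 nM with Spectrozyme PL at 50 μM in-well (set from KM), in pH 7.4 Tris-HCl with NaCl, 2.5 mM CaCl2, 0.1% PEG8000 and 0.02% Tween80. Residual activity was measured at several test compound concentrations, and a logistic fit gave IC50, efficacy and Hill slope.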

The test system of assay [4] is human plasmin. The assay is described as above. Type of assay: biochemical. The following applies: ratio of IC50 values. In short, it runs like this: as §2
The subject of a further assay is human plasma. In words: Activated partial thromboplastin time. Type of assay: biochemical. The following applies: normal human plasma, ellagic acid APTT reagent. The essentials: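 Citrated pooled normal human plasma was mixed with test compound (solutions of 0–983 μM as added) and prewarmed ellagic acid APTT reagent (0.2%). After 4 min at 37 °C, clotting was started with prewarmed 25 mM CaCl2 and the clotting time was read on a fibrometer. The concentration giving a 1.5-fold increase in APTT was derived. Values are means of three experiments.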

Assay [5] deals with thrombin (Homo sapiens, UniProt P00734). In words: Inhibition of thrombin, chromogenic substrate hydrolysis assay. Type of assay: biochemical. In short, it runs like this:
(§3)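 Thrombin at about 6 nM with Spectrozyme TH at 50 μM (in-well), in pH 7.4 Tris-HCl buffer with NaCl, CaCl2, PEG8000 and Tween80. Substrate level was set from its KM. Residual activity was measured across several test compound concentrations, and a logistic fit of concentration-dependent inhibition gave IC50, efficacy and Hill slope.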

For assay [6], the system named is thrombin. The assay is described as above. The format is biochemical, human. The following applies: ratio of IC50 values. In short, it runs like this:
as §3

Assay [7] has as its target FXa (Homo sapiens, UniProt P00742, DEL180-234). Description: Inhibition of FXa, chromogenic substrate hydrolysis assay. The format is biochemical. In short, it runs like this: (§4)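 In-well FXa was about 1.09 nM with Spectrozyme FXa at 125 μM (from KM), in pH 7.4 Tris-HCl containing NaCl, 2.5 mM CaCl2, 0.1% PEG8000 and 0.02% Tween80. Several test compound concentrations were used; residual activity was fitted with a logistic equation for IC50 where inhibition was concentration-dependent.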

In assay [8] the test system is FXa. The description is as above. Type of assay: biochemical, human. The following applies: ratio of IC50 values. In short, it runs like this: as §4
Assay [9] has as its system human plasma kallikrein. In words: Inhibition of plasma kallikrein, chromogenic substrate hydrolysis assay. Type of assay: biochemical. The following applies: ratio of IC50 values. The essentials: (§5)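 Human plasma kallikrein was used at about 3 nM with Spectrozyme PK at 100 μM (in-well, set from KM), in pH 7.4 Tris-HCl with NaCl, CaCl2, PEG8000 and Tween80. Residual activity was measured at several test compound concentrations; IC50 was fitted by logistic equation where inhibition was concentration-dependent.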

The target of assay [10] is human plasma kallikrein (Homo sapiens, UniProt P03952). Described as above. The format is biochemical. The essentials:
as §5

In assay [11] the target is bovine α-chymotrypsin (Bos taurus, UniProt P00766, DEL14-15/DEL147-148). In words: Inhibition of chymotrypsin, chromogenic substrate hydrolysis assay. The format is biochemical. The essentials: (§6)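 Bovine α-chymotrypsin at 500 ng/mL with N-succinyl-Ala-Ala-Pro-Phe-p-nitroanilide at 910 μM in-well (from KM), in pH 7.4 Tris-HCl with NaCl, CaCl2, PEG8000 and Tween80. Residual activity was measured over several test compound concentrations, with logistic fitting for IC50 where inhibition was concentration-dependent.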

The subject of assay [12] is bovine α-chymotrypsin. The description is as above. The following applies: ratio of IC50 values. Type of assay: biochemical. In short, it runs like this:
as §6

The subject of assay [13] is FIXa. In words: Inhibition of FIXa, chromogenic substrate hydrolysis assay. The format is biochemical, human. The following applies: ratio of IC50 values. In short, it runs like this: (§7)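 FIXa assay: about 89 nM enzyme and 850 μM Spectrozyme FIXa (in-well, level set from KM), in pH 7.4 Tris-HCl with NaCl, CaCl2, PEG8000 and Tween80. Residual activity was measured at several test compound concentrations and fitted with a logistic equation for IC50 where inhibition was concentration-dependent.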

The target in assay [14] is FIXa (Homo sapiens, UniProt P00740, DEL192-226). The assay is described as above. Type of assay: biochemical. In short, it runs like this: as §7

Sequence of human plasmin (Homo sapiens, UniProt P00747) (P00747 97-810): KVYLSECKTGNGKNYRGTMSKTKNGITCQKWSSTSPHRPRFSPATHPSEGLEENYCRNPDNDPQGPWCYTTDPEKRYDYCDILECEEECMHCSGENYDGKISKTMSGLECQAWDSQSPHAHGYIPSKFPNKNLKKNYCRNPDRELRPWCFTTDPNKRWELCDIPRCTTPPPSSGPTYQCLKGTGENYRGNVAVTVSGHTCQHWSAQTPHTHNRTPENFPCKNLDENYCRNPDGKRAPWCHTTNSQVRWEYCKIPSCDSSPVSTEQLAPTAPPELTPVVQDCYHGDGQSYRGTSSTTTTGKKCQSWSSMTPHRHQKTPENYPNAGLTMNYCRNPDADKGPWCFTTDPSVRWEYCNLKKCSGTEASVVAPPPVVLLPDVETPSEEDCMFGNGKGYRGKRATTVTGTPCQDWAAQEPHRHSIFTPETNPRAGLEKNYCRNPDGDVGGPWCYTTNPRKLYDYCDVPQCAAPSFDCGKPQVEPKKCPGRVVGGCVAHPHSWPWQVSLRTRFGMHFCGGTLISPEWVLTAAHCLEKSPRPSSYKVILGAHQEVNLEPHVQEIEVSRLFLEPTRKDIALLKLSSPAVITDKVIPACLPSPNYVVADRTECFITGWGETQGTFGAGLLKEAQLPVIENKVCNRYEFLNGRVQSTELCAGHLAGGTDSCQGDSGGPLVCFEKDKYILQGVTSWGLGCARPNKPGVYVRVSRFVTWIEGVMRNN
Sequence of human plasma kallikrein (Homo sapiens, UniProt P03952) (P03952 20-638): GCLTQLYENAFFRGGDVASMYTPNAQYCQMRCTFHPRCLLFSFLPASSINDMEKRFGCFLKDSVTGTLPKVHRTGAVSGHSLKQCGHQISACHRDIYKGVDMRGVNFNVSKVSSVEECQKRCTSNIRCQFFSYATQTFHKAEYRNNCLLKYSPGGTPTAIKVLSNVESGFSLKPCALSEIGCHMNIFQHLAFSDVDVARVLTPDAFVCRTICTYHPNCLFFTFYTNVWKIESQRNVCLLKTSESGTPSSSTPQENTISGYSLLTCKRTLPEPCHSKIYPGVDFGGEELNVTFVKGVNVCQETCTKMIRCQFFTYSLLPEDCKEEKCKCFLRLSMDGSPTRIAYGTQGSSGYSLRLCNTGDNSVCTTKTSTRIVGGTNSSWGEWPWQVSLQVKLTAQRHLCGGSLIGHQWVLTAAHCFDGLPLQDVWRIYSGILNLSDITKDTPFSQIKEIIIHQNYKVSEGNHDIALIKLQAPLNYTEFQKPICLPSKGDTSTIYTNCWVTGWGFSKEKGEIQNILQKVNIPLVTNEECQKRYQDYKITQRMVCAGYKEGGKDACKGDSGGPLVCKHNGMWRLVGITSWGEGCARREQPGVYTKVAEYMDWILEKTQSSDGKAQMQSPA

Take `COC(=O)c1nc(N)n(C(=O)c2ccc(C(C)(C)C)cc2)n1` [Inhibitor 1, Methyl 5-amino-1-(4-(tert-butyl)benzoyl)-1H-1,2,4-triazole-3-carboxylate]: the affinity on human FXIIa, expressed as Kd, was 0.98 ± 0.13 µM. The “selectivity index to human FXIIa over FXIa” value with FXIa [1] is 153 fold. Also, the half-inhibitory concentration (IC50) is 16.8 ± 6.7 µM at FXIa [2]; 83.2 ± 37 µM against human plasmin [3]; 235 ± 52.5 µM against thrombin [5]; more than 577 µM on FXa [7]; more than 500 µM on human plasma kallikrein [10]; more than 1000 µM against bovine α-chymotrypsin [11]. For the same molecule, on FIXa [14], the half-maximal inhibitory concentration (IC50) was more than 1000 µM. Also, the results for the “DeltaY (efficacy of inhibition)” value at FXIa [2] (FXIa), at human plasmin [3] (Plasmin) and on thrombin [5] (Thrombin) were 32 ± 11%, 25 ± 12% and 106 ± 7%, respectively. Further, the “HS (Hill slope)” value at FXIa [2] (FXIa) is reported as 1.9 ± 2.8; on human plasmin [3] (Plasmin) it was 1.4 ± 1.6; at thrombin [5] (Thrombin) it was 0.4 ± 0.1. The “selectivity index to human FXIIa over plasmin” value with human plasmin [4] stood at 756 fold. The “APTT (EC×1.5), concentration required to increase APTT by 1.5-fold” value in the assay with human plasma was approximately 340 µM; in the assay on human plasma (listed as 1), ~ 340 μM. The “selectivity index to human FXIIa over thrombin” value in the assay on thrombin [6] turned out to be 2137 fold. For the same molecule, the “selectivity to FXIIa over FXa” value in the assay with FXa [8] is “at least 4545 fold”. The “selectivity to FXIIa over plasma kallikrein” value in the assay with human plasma kallikrein [9] is “at least 4545 fold”. The “selectivity to FXIIa over α-chymotrypsin” value in the assay with bovine α-chymotrypsin [12] is reported as “at least 4545 fold”. In the assay with FIXa [13], the “selectivity to FXIIa over FIXa” value is reported as “at least 4545 fold”.

By Kd is commonly meant the free concentration of one partner at which half of the binding sites on the other are occupied at equilibrium, for simple one-to-one binding. Read a high Kd as lower affinity. Usually IC50 stands for the point on the concentration scale where inhibition reaches its midpoint. Low readings indicate greater potency, high ones weaker potency.
